This is an account of results in ChEMBL document CHEMBL1127749 (J Med Chem, 1994).

For assay [1], the target named is Muscarinic acetylcholine receptor. Kind of assay: In vitro binding affinity for muscarinic receptor by displacing [3H]quinuclidinyl benzilate binding on rat brain stem homogenate. It is filed as tissue-based. The essentials: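 Two full curves, five test concentrations over 3 decades in triplicate. Hand-drawn log curves gave IC50; Ki by Cheng–Prusoff.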
Assay [2] deals with Muscarinic acetylcholine receptor M3 (Cavia porcellus).
The target of assay [3] is Muscarinic acetylcholine receptor M2 (Cavia porcellus). As to the kind of experiment: M2 agonist activity estimated by depression of isolated guinea pig left atrium.
In assay [4] the target is Muscarinic acetylcholine receptor. As to the kind of experiment: In vitro binding affinity for muscarinic receptor by displacing [3H]oxotremorine-M binding on rat brain homogenate. In kind it is tissue-based. The essentials: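 Duplicate full curves of five drug concentrations over 3 decades, triplicate points. IC50 taken from hand-drawn log curves; Ki via Cheng–Prusoff.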

For assay [5], the target named is T1, Muscarinic acetylcholine receptor M1 (Rattus norvegicus, UniProt P08482).
T1 sequence (P08482 whole entry): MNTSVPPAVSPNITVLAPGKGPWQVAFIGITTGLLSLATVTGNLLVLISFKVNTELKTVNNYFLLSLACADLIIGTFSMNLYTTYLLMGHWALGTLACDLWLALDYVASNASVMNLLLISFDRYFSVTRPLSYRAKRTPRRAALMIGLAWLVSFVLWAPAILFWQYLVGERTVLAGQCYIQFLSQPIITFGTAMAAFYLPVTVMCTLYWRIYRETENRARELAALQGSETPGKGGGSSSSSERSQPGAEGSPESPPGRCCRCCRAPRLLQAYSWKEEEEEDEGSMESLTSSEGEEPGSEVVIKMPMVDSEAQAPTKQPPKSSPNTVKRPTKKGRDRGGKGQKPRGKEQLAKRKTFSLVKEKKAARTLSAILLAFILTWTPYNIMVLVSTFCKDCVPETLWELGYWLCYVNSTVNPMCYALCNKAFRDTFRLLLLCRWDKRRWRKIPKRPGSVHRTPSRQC
As to the kind of experiment: In vitro binding affinity for muscarinic M1 receptor by displacing [3H]pirenzepine binding on rat brain homogenate. It is filed as tissue-based. A digest of the protocol: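 Two complete curves, five test concentrations spanning 3 decades, each in triplicate. IC50 read from hand-drawn log concentration–response curves, converted to Ki by Cheng–Prusoff.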

Assay [6] addresses T1, Muscarinic acetylcholine receptor M1. As to the kind of experiment: M1 agonist activity estimated by rat superior cervical ganglion depolarization. It is filed as functional, tissue-based.
Assay [7] addresses Muscarinic acetylcholine receptor. As to the kind of experiment: In vitro binding affinity for muscarinic receptor by displacing [3H]quinuclidinyl benzilate binding on rat brain homogenate. In kind it is tissue-based. The essentials:
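Two concentration–response curves, five concentrations covering 3 decades, triplicates. IC50 estimated from hand-drawn log concentration–response curves and converted to Ki with Cheng–Prusoff equation.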

The species named for assay [8] is Rattus norvegicus. As to the kind of experiment: Ratio of binding affinity at [3H]quinuclidinyl benzilate binding on rat brain homogenate to [3H]- Oxotremorine-M binding on rat brain homogenate. It is filed as functional. A digest of the protocol:
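Ago ratio computed as Ki from [³H]QNB binding to whole rat brain homogenate divided by Ki from [³H]oxotremorine-M binding to whole rat brain homogenate.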

Assay [9] deals with T2, Muscarinic acetylcholine receptor M3 (Cavia porcellus, UniProt Q8VH26). Kind of assay: In vitro ability to contract isolated guinea pig ileum was used to estimate M2/M3 agonist effect. In kind it is functional, tissue-based.
Assay [10] deals with Muscarinic acetylcholine receptor M2 (Mus musculus) (UniProt Q9ERZ4). Kind of assay: In vivo determination of peripheral M2 receptor mediated hypothermia, cholinergic side effect.
The target is the same in assay [11]. As to the kind of experiment: In vivo determination of peripheral M2 receptor mediated salivation, cholinergic side effect.
In assay [12] the target is Muscarinic acetylcholine receptor. As to the kind of experiment: In vitro binding affinity for muscarinic receptors by displacing [3H]quinuclidinyl benzilate binding on rat brain stem homogenate. It is filed as tissue-based.
For assay [13], the species on record is Rattus norvegicus. Kind of assay: Ratio of binding affinity at [3H]quinuclidinyl benzilate binding on rat brain stem homogenate to [3H]pirenzepine binding on rat brain homogenate.
Assay [14] deals with Muscarinic acetylcholine receptor M2 (Mus musculus) (UniProt Q9ERZ4). As to the kind of experiment: In vivo determination of peripheral M2 receptor mediated tremor, cholinergic side effect.
A short description of assay [15]: In vitro binding affinity for muscarinic receptors by displacing [3H]quinuclidinyl benzilate binding on rat brain homogenate. It is filed as tissue-based.
Assay [16] deals with T1, Muscarinic acetylcholine receptor M1. Kind of assay: In vitro ability to depolarize isolated rat superior cervical ganglion was used to estimate their M1 agonistic effect. It is filed as functional, tissue-based. The essentials: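 Because the concentration–response curve is biphasic, EC50 is given as equal to or greater than the calculated value. Apparent efficacy (RM) is maximum effect relative to muscarine's maximum on separate ganglia. Values are means of three to seven separate experiments.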

Assay [17] deals with T2, Muscarinic acetylcholine receptor M3. Kind of assay: In vitro ability to contract isolated guinea pig ileum was used to estimate M3 agonist effect. It is filed as functional, tissue-based.
Assay [18] in a line: In vitro binding affinity for muscarinic receptor by displacing[ H]Quinuclidinyl benzilate binding on rat brain stem homogenate. In kind it is tissue-based. A digest of the protocol:
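Rat brainstem homogenate; displacement of [3H]quinuclidinyl benzilate (0.12 nM). Five test concentrations in triplicate spanning 3 decades, two complete curves. IC50 read from hand-drawn log concentration–response curves and converted to Ki by Cheng–Prusoff using KD 9.7 pM from Scatchard analysis.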

Each structure is given as a SMILES string.

T2 sequence (Q8VH26 whole entry): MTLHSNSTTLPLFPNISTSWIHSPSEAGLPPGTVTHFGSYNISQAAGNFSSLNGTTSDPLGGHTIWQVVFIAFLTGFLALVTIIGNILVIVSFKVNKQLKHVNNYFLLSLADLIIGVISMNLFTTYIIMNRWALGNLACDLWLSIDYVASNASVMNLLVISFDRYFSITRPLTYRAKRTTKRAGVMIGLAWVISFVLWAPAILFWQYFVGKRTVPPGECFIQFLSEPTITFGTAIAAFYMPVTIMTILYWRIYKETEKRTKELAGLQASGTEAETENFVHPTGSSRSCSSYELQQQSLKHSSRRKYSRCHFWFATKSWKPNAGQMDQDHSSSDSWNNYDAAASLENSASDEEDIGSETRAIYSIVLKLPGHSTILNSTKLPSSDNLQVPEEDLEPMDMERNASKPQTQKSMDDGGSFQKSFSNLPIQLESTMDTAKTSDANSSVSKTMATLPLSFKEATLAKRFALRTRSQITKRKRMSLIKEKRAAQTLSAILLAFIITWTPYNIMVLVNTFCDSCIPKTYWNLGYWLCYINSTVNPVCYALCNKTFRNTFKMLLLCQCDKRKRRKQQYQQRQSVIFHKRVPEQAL

As for `C=CCn1ncc(C2CCCNC2)n1` (single isomer, unassigned; (+)) [listing 1 of 2 here], the Ki in [1] worked out at 330 nM; in assay [4], 45 nM; in [5] it was 210 nM; in assay [7] it was 190 nM. Also, the EC50 in assay [2] was 4300 nM; in [3], 680 nM; in [6] it was over 3400 nM.

In the case of `C[N+](C)(C)CC#CCOC(=O)Nc1cccc(Cl)c1.[Cl-]`, the Ratio worked out at 28 in assay [8] and 0.8 in [13]. Further, the EC50 in [9] is 6500 nM; in assay [6] it was at least 3900 nM. Also, the median effective dose (ED50) in assay [10], in assay [11] and in assay [14] was over 63 µmol/kg in each case. The inhibition constant Ki in assay [12] was determined as 460 nM; in assay [4], 18 nM; in [5] it was 600 nM; in assay [15], 500 nM.

With `C=CCn1ncc(C2CCCNC2)n1` (racemic) [listing 1 of 2 here], the inhibitory constant (Ki) came to 300 nM in [1], 25 nM in [4], 100 nM in [5] and 910 nM in assay [7]. Besides, the half-maximal effective concentration (EC50) was 4400 nM in assay [9], 1100 nM in [3] and over 2800 nM in assay [6].

On to `CCn1nnc(C2=CCCNC2)n1`, for which the EC50 in assay [16] was at least 3300 nM; in assay [17], 6400 nM. For the same compound, the Ki in assay [1] was found to be 280 nM; in assay [4] it was 23 nM; in [5], 960 nM; in assay [7] it was 1600 nM.

Consider `C=CCn1ncc(C2CCCNC2)n1` (single isomer, unassigned; (+)) [listing 2 of 2 here], for which the Ratio in assay [8] stood at 4.2; in assay [13], 1.6. Also, the 50% effective dose (ED50) in assay [10], in [11] and in assay [14] was over 260 µmol/kg in each case.

Consider `CCCCCCCn1nnc(C2=CCCN(C)C2)n1`, for which the Ratio in assay [8] came out at 1.2; in [13] it was 4.3. Besides, the Ki came to 160 nM in [18], 120 nM in [4], 37 nM in [5] and 140 nM in [7].

For the compound `CCN1C(=O)CC2(CCN(C)CC2)C1=O`, the Ratio in assay [8] amounted to 49; in assay [13], 1. Further, the inhibitory constant (Ki) stood at 400 nM in assay [1], 14 nM in assay [4], 400 nM in assay [5] and 690 nM in [7]. The EC50 in assay [2] is 430 nM; in assay [3] it was 400 nM; in assay [6], at least 1100 nM.

In the case of `CN1CCC=C(c2cnn(C)n2)C1`, the Ratio in assay [8] turned out to be 360; in [13] it was 4.5. Besides, the Ki amounted to 160 nM in assay [1], 0.78 nM in assay [4], 35 nM in assay [5] and 280 nM in [7]. For the same compound, the figures for the EC50 in assay [2] and in assay [6] were 130 nM and at least 430 nM, respectively.

As to `C#CCn1ncc(C2CCCNC2)n1` (single isomer, unassigned; (+)), the results for the Ratio in [8] and in assay [13] were 44 and 0.2, respectively. The 50% effective dose (ED50) worked out at 23 µmol/kg in [10], 7 µmol/kg in assay [11] and 32 µmol/kg in assay [14].

For the compound `C=CCn1ncc(C2CCCNC2)n1` (racemic) [listing 2 of 2 here], the Ratio in assay [8] was found to be 36; in [13], 3. Also, the median effective dose (ED50) is over 350 µmol/kg in [10], 320 µmol/kg in assay [11] and over 350 µmol/kg in assay [14].

For the compound `C=CCn1ncc(C2CCCNC2)n1` (stereo in doubt; (-)-15b), the inhibition constant (Ki) in assay [1] turned out to be 310 nM; in assay [4] it was 37 nM; in assay [5], 170 nM; in assay [7] it was 530 nM. Besides, the EC50 was 840 nM in assay [3] and over 2500 nM in assay [6].

Consider `CCn1ncc(C2=CCCN(C)C2)n1`, for which the figures for the Ratio in assay [8] and in assay [13] were 65 and 2.5, respectively. Also, the Ki in assay [1] was found to be 61 nM; in assay [4], 1.7 nM; in [5], 24 nM; in [7] it was 110 nM. Moreover, the concentration giving a half-maximal response (EC50) is 940 nM in assay [2], over 51000 nM in [3] and over 1200 nM in assay [6].

For `CCn1nnc(C2=CCCN(C)C2)n1` [ALVAMELINE], the inhibition constant Ki worked out at 340 nM in [1], 9.2 nM in assay [4], 36 nM in [5] and 430 nM in assay [7]. Moreover, the ED50 in assay [10], in assay [11] and in [14] was over 120 µmol/kg in each case. Further, in assay [6], the EC50 was at least 2000 nM.

Consider `CCn1ncc(C2=CCCNC2)n1`, for which the Ratio in [8] came to 78; in [13], 1.4. Further, the inhibition constant Ki in assay [1] came out at 170 nM; in [4] it was 3.7 nM; in assay [5], 120 nM; in assay [7] it was 290 nM. Besides, the EC50 in [2] was 770 nM; in [3], 270 nM; in [6], at least 650 nM.

With `C#CCn1ncc(C2CCCNC2)n1` (racemic), the Ratio is 130 in assay [8] and 1.5 in assay [13]. For the same compound, the values for the ED50 in assay [10], in assay [11] and in [14] were 10 µmol/kg, 8.1 µmol/kg and 54 µmol/kg, respectively.
